From ChEMBL document CHEMBL3124882, “Semi-synthesis of acylated triterpenes from olive-oil industry wastes for the development of anticancer and anti-HIV agents” (Eur J Med Chem, 2014)
Activity calls are given as the source filed them. The calls are words filed in the database; no cut-off is given here.

Assays:
[1] = tested on: B16-F10; assay: Induction of apoptosis in mouse B16F10 cells assessed as late apoptotic cells at 2 X IC50 after 72 hrs by annexin V-FITC/propidium iodide staining-based FACS analysis (reference value: 9.8 +/- 2.2%); type: functional
[2] = tested on: B16-F10; assay: Induction of apoptosis in mouse B16F10 cells assessed as early apoptotic cells at IC50 after 72 hrs by annexin V-FITC/propidium iodide staining-based FACS analysis (reference value: 3.9 +/- 0.4%); type: functional
[3] = tested on: B16-F10; assay: Induction of apoptosis in mouse B16F10 cells assessed as necrotic cells at 2 X IC50 after 72 hrs by annexin V-FITC/propidium iodide staining-based FACS analysis (reference value: 4.0 +/- 0.6%); type: functional
[4] = tested on: B16-F10; assay: Induction of apoptosis in mouse B16F10 cells assessed as normal cells at 2 X IC50 after 72 hrs by annexin V-FITC/propidium iodide staining-based FACS analysis (reference value: 77.9 +/- 1.5%); type: functional
[5] = tested on: B16-F10; assay: Induction of apoptosis in mouse B16F10 cells assessed as total apoptotic cells at 2 X IC50 after 72 hrs by annexin V-FITC/propidium iodide staining-based FACS analysis (reference value: 13.7 +/- 2.7%); type: functional
[6] = tested on: B16-F10; assay: Cytotoxicity against mouse B16F10 cells after 72 hrs by MTT assay; type: functional, cell-based; conditions: B16-F10, 72 h
How it was run: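 B16F10 cells (DMEM, 2 mM glutamine, 10% heat-inactivated FCS, penicillin/streptomycin; subconfluent) seeded at 11·10^3 per well and exposed to 0–80 µg/mL for 72 h. Compounds were diluted from a 10 mg/mL stock in 50% DMSO/PBS. MTT 0.5 mg/mL for 2 h, formazan dissolved in DMSO, absorbance at 550 nm. Viability is relative to untreated controls; IC50 from four assays of six replicates, mean ± S.E.M.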

[7] = tested on: B16-F10; assay: Induction of apoptosis in mouse B16F10 cells assessed as normal cells at IC50 after 72 hrs by annexin V-FITC/propidium iodide staining-based FACS analysis (reference value: 77.9 +/- 1.5%); type: functional
[8] = tested on: B16-F10; assay: Induction of ROS generation in mouse B16F10 cells at IC50 to 2 X IC50 after 72 hrs by rhodamine123/propidium iodide staining-based FACS analysis; type: functional, cell-based
How it was run: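 B16F10 cells, 11·10^4 per well, treated 72 h at IC50 or 2×IC50, then given fresh medium with dihydrorhodamine 123 at a final 5 µg/mL for 30 min. Cells washed, resuspended in PBS and read by flow cytometry for Rh123 and PI fluorescence (excitation 500 nm, emission 536 nm). Rh123+ cells scored ROS-positive regardless of PI. Three experiments in duplicate, mean ± S.E.M.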

[9] = tested on: B16-F10; assay: Induction of apoptosis in mouse B16F10 cells assessed as total apoptotic cells at IC50 after 72 hrs by annexin V-FITC/propidium iodide staining-based FACS analysis (reference value: 13.7 +/- 2.7%); type: functional
[10] = tested on: B16-F10; assay: Induction of apoptosis in mouse B16F10 cells assessed as necrotic cells at IC50 after 72 hrs by annexin V-FITC/propidium iodide staining-based FACS analysis (reference value: 4.0 +/- 0.6%); type: functional
[11] = tested on: B16-F10; assay: Induction of apoptosis in mouse B16F10 cells assessed as late apoptotic cells at IC50 after 72 hrs by annexin V-FITC/propidium iodide staining-based FACS analysis (reference value: 9.8 +/- 2.2%); type: functional
[12] = tested on: B16-F10; assay: Induction of apoptosis in mouse B16F10 cells assessed as early apoptotic cells at 2 X IC50 after 72 hrs by annexin V-FITC/propidium iodide staining-based FACS analysis (reference value: 3.9 +/- 0.4%); type: functional
[13] = target: Protease (Human immunodeficiency virus 1, UniProt Q9YQ12); assay: Inhibition of HIV1 recombinant protease expressed in Escherichia coli using Abz-Ala-Arg-Val-Nle-Tyr(NO2)-Glu-Ala-Nle-NH2 as substrate by FRET assay
Sequence of Protease (Q9YQ12 whole entry): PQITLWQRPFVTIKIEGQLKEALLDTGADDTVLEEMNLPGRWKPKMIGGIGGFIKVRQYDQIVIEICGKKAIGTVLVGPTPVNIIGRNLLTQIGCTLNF

IC50 [13] [µM]	Compound	Activity [1] [%]	Activity [2] [%]	Activity [3] [%]	Activity [4] [%]	Activity [5] [%]	IC50 [6] [µM]	Activity [7] [%]	Activity [8]	Activity [9] [%]	Activity [10] [%]	Activity [11] [%]	Activity [12] [%]
0.4	CC1(C)CC[C@]2(C(=O)OCc3ccccc3)CC[C@]3(C)C(=CC[C@@H]4[C@@]5(C)CC[C@H](OC(=O)c6ccccc6C(=O)O)C(C)(C)[C@@H]5CC[C@]43C)[C@@H]2C1	28.5	64.3	1	3.7	95.4	26.8	3.9	inactive	94.6	1.5	30.3	66.9
124	CCCCCC(=O)O[C@@H]1C[C@]2(C)[C@H]3CC=C4[C@@H]5CC(C)(C)CC[C@]5(C(=O)O)CC[C@@]4(C)[C@]3(C)CC[C@H]2C(C)(C)[C@H]1O	17.5	42.4	1.1	18.9	80.2	34.6	34.8	Active	61.4	3.9	19	62.7
	CCC(=O)O[C@H]1CC[C@]2(C)[C@H]3CC=C4[C@@H]5CC(C)(C)CC[C@]5(C(=O)O)CC[C@@]4(C)[C@]3(C)CC[C@H]2C1(C)C	16.5	47	2	37.2	60.8	161	24.3	Active	74.4	1.3	27.4	44.3
	CC(C)(CC(=O)O)CC(=O)O[C@H]1CC[C@]2(C)[C@H]3CC=C4[C@@H]5CC(C)(C)CC[C@]5(C(=O)OCc5ccccc5)CC[C@@]4(C)[C@]3(C)CC[C@H]2C1(C)C	36.1	44	6.4	4.9	88.8	14.2	8.3	Active	86.5	5.3	42.6	52.8
0.8	CC1(C)CC[C@]2(C(=O)OCc3ccccc3)CC[C@]3(C)C(=CC[C@@H]4[C@@]5(C)C[C@@H](OC(=O)c6ccccc6C(=O)O)[C@H](O)C(C)(C)[C@@H]5CC[C@]43C)[C@@H]2C1	46.2	42.2	7.5	2.9	89.7	73.2	32.8	inactive	64.7	2.5	22.5	43.6
	CC(=O)O[C@@H]1C[C@]2(C)[C@H]3CC=C4[C@@H]5CC(C)(C)CC[C@]5(C(=O)OCc5ccccc5)CC[C@@]4(C)[C@]3(C)CC[C@H]2C(C)(C)[C@H]1O	27.1	66	0.6	1.1	98.4	39.6	12.9	Active	86	1.2	20	71.3
	CC(C)(CC(=O)O)CC(=O)O[C@@H]1C[C@]2(C)[C@H]3CC=C4[C@@H]5CC(C)(C)CC[C@]5(C(=O)OCc5ccccc5)CC[C@@]4(C)[C@]3(C)CC[C@H]2C(C)(C)[C@H]1O	65.3	16.5	5.6	2.2	92.2	28.3	35.4	Active	62.8	1.8	46.3	26.9
	CC1(C)CC[C@]2(C(=O)OCc3ccccc3)CC[C@]3(C)C(=CC[C@@H]4[C@@]5(C)C[C@@H](OC(=O)CCCC(=O)O)[C@H](O)C(C)(C)[C@@H]5CC[C@]43C)[C@@H]2C1	19.8	10.6	0.9	20.2	78.9	63.2	73.3	Active	25.2	1.6	14.6	59.1
	CCCC(=O)O[C@@H]1C[C@]2(C)[C@H]3CC=C4[C@@H]5CC(C)(C)CC[C@]5(C(=O)O)CC[C@@]4(C)[C@]3(C)CC[C@H]2C(C)(C)[C@H]1O	30	55.6	6.8	10.2	83	107	21	Active	77.7	1.2	22.1	53
	CC1(C)CC[C@]2(C(=O)OCc3ccccc3)CC[C@]3(C)C(=CC[C@@H]4[C@@]5(C)CC[C@H](OC(=O)CCCC(=O)O)C(C)(C)[C@@H]5CC[C@]43C)[C@@H]2C1	24.6	20.6	1.6	8.1	90.4	29.9	25.8	inactive	58.4	15.9	37.9	65.8
3.4	CC(=O)O[C@H]1CC[C@]2(C)[C@H]3CC=C4[C@@H]5CC(C)(C)CC[C@]5(C(=O)O)CC[C@@]4(C)[C@]3(C)CC[C@H]2C1(C)C [ACETYL OLEANOLIC ACID]	33.4	14.4	5.7	46.3	48	64.7	39.5	Active	54.7	5.8	40.3	14.6
